The target in assay [1] is T1, Mitogen-activated protein kinase; ERK1/ERK2 (Homo sapiens) (UniProt P27361+P28482). Put plainly: Activation of ERK1/2 phosphorylation in human HeLa cells assessed as increase in ratio of phosphorylated ERK1/2 to total ERK1/2 level at 5 uM in presence of ERK1/2 inhibitor PD98059 by ELISA. It counts as cell-based. The gist of the method:
(§1)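 Cell-based ELISA: HeLa or MCF-7 cells (20×10^3/well) grown overnight at 37 °C, 5% CO2, treated with 5 μM, then fixed and blocked. Probed with rabbit anti-total and anti-phospho P38, JNK or ERK1/2 (1:100), then HRP anti-rabbit IgG. Result is the phospho/total ratio; inhibitor arms use […], […] or SP600125. n=3.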

Assay [2] relates to HeLa. Nature of the assay: Effect on mitochondrial membrane potential in human HeLa cells assessed as shift change at 5 uM after 1 hrs by Rhodamine 123 dye-based fluorescence assay. It counts as functional, cell-based. The method in brief: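 Mitochondrial potential: HeLa or MCF-7 cells treated with 5 µM (final) for 1, 2, 4 and 8 h. Rhodamine 123 added, cells incubated 30 min at 37 °C, washed with PBS, and analysed by flow cytometry. Fluorescence histogram shift is compared with control.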

The target of assay [3] is Tyrosine-protein kinase ABL1 (Homo sapiens) (UniProt P00519). Nature of the assay: Inhibition of ABL phosphorylation (unknown origin) at 50 uM after 5 to 60 mins by bioluminescence assay. The method in brief: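 Kinase activity measured with compound at 1, 5, 10 and 50 μM, using a Kinase Reaction Rate Kit. Phosphorylation was followed by bioluminescent monitoring of ATP consumption, with light read at 5 min and 1 h. Staurosporine served as positive control. Data given as % kinase inhibition (% of control activity), from two separate experiments.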

Assay [4] deals with MCF7. Nature of the assay: Induction of caspase-dependent apoptosis in human MCF7 cells assessed as activation of caspase-7 at 1 to 3 uM after 24 hrs by Western blot analysis. It counts as functional, cell-based. The method in brief: (§2)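 Cells were treated at 1, 3 and 5 µM for 24 h at 37 °C. Lysis was in ice-cold Triton X-100 buffer with protease and phosphatase inhibitors; nuclear proteins were extracted separately. Protein was quantified by BCA. Lysates were separated by electrophoresis, transferred to nitrocellulose and blocked in non-fat milk for 1 h. Primary antibody was applied overnight at 4 °C and secondary for 1 h at 28 °C. Detection was by enhanced chemiluminescence.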
For orientation: In western blotting, separated proteins are transferred to a membrane and probed.

Assay [5] deals with T2, MAP kinase p38 (Homo sapiens) (UniProt O15264+Q15759+Q16539+P53778). Put plainly: Activation of MAPK p38 phosphorylation in human HeLa cells assessed as increase in ratio of phosphorylated p38 to total p38 level at 5 uM by ELISA. Format: cell-based. The method in brief:
as §1

The target in assay [6] is T3, Tyrosine-protein phosphatase non-receptor type 1 (Homo sapiens) (UniProt P18031).
T3 sequence (whole entry): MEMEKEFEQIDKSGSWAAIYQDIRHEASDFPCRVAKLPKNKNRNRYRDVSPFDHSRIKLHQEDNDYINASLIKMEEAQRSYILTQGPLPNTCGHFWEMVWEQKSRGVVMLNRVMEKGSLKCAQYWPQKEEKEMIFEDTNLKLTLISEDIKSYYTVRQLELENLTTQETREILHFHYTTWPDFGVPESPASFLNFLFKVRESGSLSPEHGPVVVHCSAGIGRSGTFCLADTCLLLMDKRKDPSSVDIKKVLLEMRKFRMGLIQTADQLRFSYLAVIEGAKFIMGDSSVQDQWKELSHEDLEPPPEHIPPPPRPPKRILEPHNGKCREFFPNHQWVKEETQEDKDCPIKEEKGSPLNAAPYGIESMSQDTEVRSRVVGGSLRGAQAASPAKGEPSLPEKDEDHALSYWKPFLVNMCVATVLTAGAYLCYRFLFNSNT
Nature of the assay: Inhibition of recombinant human PTP1B using 6,8-difluoro-4-methylumbelliferyl phosphate fluorogenic substrate measured over 30 mins by fluorescence assay. The method in brief:
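Recombinant human PTP1B, 1.56 ng/well, in buffer of 25 mM HEPES, 50 mM NaCl, 2.5 mM EDTA, DTT and 0.01 mg/mL human albumin. Preincubated with compound for 30 min in the dark, then DiFMUP added (25 μL of 10 μM solution). Fluorescence read after 10 min (ex 360/em 465 nm). Triplicates; % inhibition relative to PTP inhibitor IV (0.16 mM) and buffer controls.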

In assay [7] the test system is MCF7. Put plainly: Induction of apoptosis in human MCF7 cells assessed as viable cells at 1 uM after 8 hrs by annexin-V FITC/propidium iodide staining based flow cytometric analysis relative to control. It counts as functional. Particulars: MCF7, 8 h, read-out: Activity. The gist of the method:
(§3)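 Cells were grown in DMEM with 10% heat-inactivated FBS at 37 °C and 5% CO₂, then plated at 500,000 cells/well in 24-well plates. They were treated from a DMSO stock (DMSO ≤0.1%) for 8, 12 or 16 h. After a PBS wash, cells were resuspended in binding buffer (10 mM HEPES pH 7.4, 2.5 mM CaCl₂, 140 mM NaCl, 0.1% BSA), stained 40 min with FITC-annexin V, then with PI, and run on the flow cytometer immediately. Values are the mean of three independent experiments.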
A general note: In flow cytometry, cells or beads pass a laser one at a time.

The target in assay [8] is T2, MAP kinase p38 (Homo sapiens). Nature of the assay: Activation of MAPK p38 phosphorylation in human MCF7 cells assessed as increase in ratio of phosphorylated p38 to total p38 level at 5 uM by ELISA. It counts as cell-based. The method in brief:
as §1
Background: In an ELISA, binding on a coated surface is turned into a signal by an enzyme label.

Assay [9] deals with T1, Mitogen-activated protein kinase; ERK1/ERK2 (Homo sapiens). Put plainly: Activation of ERK1/2 phosphorylation in human HeLa cells assessed as increase in ratio of phosphorylated ERK1/2 to total ERK1/2 level at 5 uM by ELISA. Format: cell-based. The method in brief: as §1
In assay [10] the test system is MCF7. Put plainly: Induction of apoptosis in human MCF7 cells assessed as increase in Mcl-1 short level at 1 to 3 uM after 24 hrs by Western blot analysis. Format: functional, cell-based. The gist of the method:
as §2

For assay [11], the target named is T2, MAP kinase p38 (Homo sapiens). Put plainly: Activation of MAPK p38 phosphorylation in human HeLa cells assessed as increase in ratio of phosphorylated p38 to total p38 level at 5 uM in presence of p38 kinase inhibitor […] by ELISA. It counts as cell-based. The gist of the method: as §1
Assay [12] deals with HeLa. Nature of the assay: Induction of apoptosis in human HeLa cells assessed as late apoptotic cells at 1 uM after 8 hrs by annexin-V FITC/propidium iodide staining based flow cytometric analysis relative to control. Format: functional. The gist of the method:
as §3

Assay [13] concerns FaDu. Put plainly: Cytotoxicity against human FADU cells assessed as reduction in cell viability after 4 hrs by MTT assay. It counts as functional, cell-based.
The subject of assay [14] is HeLa. Nature of the assay: Induction of apoptosis in human HeLa cells assessed as late apoptotic cells at 1 uM after 16 hrs by annexin-V FITC/propidium iodide staining based flow cytometric analysis relative to control. Format: functional. The gist of the method:
as §3

The test system of assay [15] is A549. Nature of the assay: Cytotoxicity against human A549 cells assessed as reduction in cell viability after 4 hrs by MTT assay. Format: functional, cell-based. The method in brief: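 MTT: 10,000–20,000 cells/well attached for 16 h, then washed twice with serum-free RPMI. Treated with 1–200 µM for 4 h, 3 parallel runs per concentration. MTT added for 2 h; medium partly removed and isopropanol added. A590 read. Viability = (A treated − A doxorubicin)/(A medium − A doxorubicin)×100. Mean of three experiments, triplicate wells each.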

Usually IC50 stands for the midpoint of a concentration-inhibition curve.

Calls of active or inactive are those of the source. No cut-off for these calls is given here.

T1 sequence (P27361 whole entry, looked up): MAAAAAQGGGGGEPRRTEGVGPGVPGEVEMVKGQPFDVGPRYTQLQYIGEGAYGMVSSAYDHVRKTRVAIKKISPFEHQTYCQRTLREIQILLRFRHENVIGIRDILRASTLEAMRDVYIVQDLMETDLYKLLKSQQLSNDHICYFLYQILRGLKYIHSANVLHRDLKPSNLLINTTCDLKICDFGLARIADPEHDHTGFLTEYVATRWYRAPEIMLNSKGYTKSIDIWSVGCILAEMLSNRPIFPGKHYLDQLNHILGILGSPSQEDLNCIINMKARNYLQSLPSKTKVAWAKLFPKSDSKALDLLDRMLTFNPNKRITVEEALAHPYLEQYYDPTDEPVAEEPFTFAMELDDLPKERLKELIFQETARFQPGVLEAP
T1 sequence (P28482 whole entry, looked up): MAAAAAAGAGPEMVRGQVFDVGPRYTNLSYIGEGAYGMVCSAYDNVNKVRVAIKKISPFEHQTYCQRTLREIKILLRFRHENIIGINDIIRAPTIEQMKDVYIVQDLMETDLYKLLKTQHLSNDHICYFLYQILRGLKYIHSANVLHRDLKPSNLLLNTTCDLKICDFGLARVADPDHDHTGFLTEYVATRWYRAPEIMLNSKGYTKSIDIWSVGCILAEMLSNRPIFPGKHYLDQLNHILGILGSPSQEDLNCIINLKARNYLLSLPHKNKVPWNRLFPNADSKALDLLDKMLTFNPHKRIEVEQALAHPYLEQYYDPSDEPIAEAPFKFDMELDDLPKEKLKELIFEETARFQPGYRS
Chain of Tyrosine-protein kinase ABL1 (Homo sapiens) (P00519 whole entry): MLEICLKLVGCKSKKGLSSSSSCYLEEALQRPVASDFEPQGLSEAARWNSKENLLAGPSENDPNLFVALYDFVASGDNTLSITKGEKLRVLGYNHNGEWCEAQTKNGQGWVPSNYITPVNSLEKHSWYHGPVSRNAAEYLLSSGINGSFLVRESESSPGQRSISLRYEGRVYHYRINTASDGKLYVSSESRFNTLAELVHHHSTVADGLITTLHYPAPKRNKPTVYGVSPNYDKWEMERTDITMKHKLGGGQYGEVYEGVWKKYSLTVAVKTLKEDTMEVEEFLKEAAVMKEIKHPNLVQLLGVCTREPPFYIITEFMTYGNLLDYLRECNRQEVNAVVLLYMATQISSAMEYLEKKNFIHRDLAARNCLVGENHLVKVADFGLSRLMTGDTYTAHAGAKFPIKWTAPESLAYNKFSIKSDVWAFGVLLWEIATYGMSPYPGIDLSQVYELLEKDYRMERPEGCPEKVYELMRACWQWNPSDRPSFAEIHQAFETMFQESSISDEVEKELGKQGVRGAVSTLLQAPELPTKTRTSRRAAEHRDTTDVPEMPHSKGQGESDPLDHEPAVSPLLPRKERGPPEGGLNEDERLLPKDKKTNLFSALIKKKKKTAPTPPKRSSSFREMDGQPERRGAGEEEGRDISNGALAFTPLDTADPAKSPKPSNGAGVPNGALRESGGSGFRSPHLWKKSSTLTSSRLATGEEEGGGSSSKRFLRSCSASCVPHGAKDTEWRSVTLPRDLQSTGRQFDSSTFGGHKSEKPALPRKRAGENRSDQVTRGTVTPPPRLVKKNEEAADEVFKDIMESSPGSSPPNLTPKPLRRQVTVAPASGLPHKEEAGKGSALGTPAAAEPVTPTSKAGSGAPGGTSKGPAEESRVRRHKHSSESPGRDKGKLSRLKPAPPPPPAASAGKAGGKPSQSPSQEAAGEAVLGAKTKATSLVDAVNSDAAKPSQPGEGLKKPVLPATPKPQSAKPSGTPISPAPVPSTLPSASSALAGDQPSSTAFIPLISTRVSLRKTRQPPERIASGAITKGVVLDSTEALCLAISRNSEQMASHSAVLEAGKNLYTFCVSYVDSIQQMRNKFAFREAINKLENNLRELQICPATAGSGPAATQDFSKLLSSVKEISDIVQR

Take `Cn1cc(/C=N\NC(=O)c2cn(C)c3ccc(Br)cc23)c2ccccc21`: the outcome in [1], in assay [4] and in [11] was inactive. In addition, the result in assay [2], in [5], in assay [8], in assay [9] and in [10] was Active. Moreover, in assay [3], the inhibition entry is “Active”. Besides, the inhibition entry in assay [6] is “Dose-dependent effect”. In assay [7], the viability at 1 µM came to 93.4%. In addition, the Activity in assay [12] was 11.5%; in [13], “Dose-dependent effect”; in [14], 71.74%; in [15], “Dose-dependent effect”. Further, the half-inhibitory concentration (IC50) in [13] was 9.64 µM; in assay [15] (Homo sapiens, A549, 4 h, read-out: IC50) it was 0.793 to 5.49 µM.

(Values after ChEMBL document CHEMBL4316598, “Synthesis, antiproliferative and apoptosis induction potential activities of novel bis(indolyl)hydrazide-hydrazone derivatives” (Bioorg Med Chem, 2019).)
